In ChEMBL document CHEMBL1147539, “Synthesis and biological evaluation of novel, selective, nonsteroidal glucocorticoid receptor antagonists” (Bioorg Med Chem Lett, 2004):

Legend:
Androgen receptor = target: T1, Androgen receptor (Homo sapiens, UniProt P10275); assay: Displacement of [3H]mibolerone from human Androgen receptor
T1 sequence (P10275 whole entry): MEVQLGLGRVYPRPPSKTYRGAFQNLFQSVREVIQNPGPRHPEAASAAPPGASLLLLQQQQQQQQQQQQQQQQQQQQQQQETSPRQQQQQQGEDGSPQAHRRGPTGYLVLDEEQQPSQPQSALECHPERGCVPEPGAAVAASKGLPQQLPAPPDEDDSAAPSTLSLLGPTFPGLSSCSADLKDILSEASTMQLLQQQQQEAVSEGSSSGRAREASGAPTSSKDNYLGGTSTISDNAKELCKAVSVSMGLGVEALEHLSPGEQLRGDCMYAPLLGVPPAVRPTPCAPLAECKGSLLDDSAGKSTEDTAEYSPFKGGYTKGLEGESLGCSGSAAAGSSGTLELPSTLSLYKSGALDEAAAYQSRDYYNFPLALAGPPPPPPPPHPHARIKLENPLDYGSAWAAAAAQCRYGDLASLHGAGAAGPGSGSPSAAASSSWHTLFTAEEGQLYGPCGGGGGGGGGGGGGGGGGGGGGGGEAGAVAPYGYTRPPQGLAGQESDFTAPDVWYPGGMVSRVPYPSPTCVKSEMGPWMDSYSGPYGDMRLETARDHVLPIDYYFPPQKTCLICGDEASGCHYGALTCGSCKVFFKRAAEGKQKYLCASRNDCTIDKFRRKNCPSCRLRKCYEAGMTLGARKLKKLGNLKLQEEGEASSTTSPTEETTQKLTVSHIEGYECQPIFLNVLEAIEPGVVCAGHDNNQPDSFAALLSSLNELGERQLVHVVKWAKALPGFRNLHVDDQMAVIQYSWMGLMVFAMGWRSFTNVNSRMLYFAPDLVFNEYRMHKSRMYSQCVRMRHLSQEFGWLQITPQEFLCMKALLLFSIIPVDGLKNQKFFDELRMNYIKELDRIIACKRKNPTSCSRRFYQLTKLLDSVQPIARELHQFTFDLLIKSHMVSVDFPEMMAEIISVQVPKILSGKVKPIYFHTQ

Glucocorticoid receptor [1] = target: T2, Glucocorticoid receptor (Homo sapiens, UniProt P04150); assay: Displacement of [3H]dexamethasone from human Glucocorticoid receptor (GR); […]
T2 sequence (P04150 whole entry): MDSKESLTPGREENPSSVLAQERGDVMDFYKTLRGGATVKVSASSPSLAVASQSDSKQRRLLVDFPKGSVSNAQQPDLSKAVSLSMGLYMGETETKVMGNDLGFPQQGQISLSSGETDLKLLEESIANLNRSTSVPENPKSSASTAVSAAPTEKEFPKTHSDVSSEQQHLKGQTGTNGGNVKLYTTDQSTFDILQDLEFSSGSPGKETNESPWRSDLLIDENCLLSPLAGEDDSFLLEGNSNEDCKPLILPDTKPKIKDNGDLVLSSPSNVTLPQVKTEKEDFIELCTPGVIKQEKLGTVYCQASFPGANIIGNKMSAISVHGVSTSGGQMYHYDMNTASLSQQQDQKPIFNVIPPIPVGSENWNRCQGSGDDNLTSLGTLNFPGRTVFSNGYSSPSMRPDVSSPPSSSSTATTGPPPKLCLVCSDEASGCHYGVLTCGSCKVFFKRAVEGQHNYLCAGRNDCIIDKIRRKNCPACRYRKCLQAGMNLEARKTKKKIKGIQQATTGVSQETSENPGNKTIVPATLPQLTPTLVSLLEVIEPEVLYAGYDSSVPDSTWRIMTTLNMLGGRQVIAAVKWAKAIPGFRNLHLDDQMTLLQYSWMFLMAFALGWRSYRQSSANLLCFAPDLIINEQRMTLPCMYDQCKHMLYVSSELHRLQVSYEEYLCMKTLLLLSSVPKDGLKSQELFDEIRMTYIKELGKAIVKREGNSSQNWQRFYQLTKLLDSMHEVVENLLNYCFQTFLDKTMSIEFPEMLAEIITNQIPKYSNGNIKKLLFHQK

[2] = target: T3, Mineralocorticoid receptor (Homo sapiens, UniProt P08235); assay: Displacement of [3H]aldosterone from human Mineralocorticoid receptor
T3 sequence (P08235 whole entry): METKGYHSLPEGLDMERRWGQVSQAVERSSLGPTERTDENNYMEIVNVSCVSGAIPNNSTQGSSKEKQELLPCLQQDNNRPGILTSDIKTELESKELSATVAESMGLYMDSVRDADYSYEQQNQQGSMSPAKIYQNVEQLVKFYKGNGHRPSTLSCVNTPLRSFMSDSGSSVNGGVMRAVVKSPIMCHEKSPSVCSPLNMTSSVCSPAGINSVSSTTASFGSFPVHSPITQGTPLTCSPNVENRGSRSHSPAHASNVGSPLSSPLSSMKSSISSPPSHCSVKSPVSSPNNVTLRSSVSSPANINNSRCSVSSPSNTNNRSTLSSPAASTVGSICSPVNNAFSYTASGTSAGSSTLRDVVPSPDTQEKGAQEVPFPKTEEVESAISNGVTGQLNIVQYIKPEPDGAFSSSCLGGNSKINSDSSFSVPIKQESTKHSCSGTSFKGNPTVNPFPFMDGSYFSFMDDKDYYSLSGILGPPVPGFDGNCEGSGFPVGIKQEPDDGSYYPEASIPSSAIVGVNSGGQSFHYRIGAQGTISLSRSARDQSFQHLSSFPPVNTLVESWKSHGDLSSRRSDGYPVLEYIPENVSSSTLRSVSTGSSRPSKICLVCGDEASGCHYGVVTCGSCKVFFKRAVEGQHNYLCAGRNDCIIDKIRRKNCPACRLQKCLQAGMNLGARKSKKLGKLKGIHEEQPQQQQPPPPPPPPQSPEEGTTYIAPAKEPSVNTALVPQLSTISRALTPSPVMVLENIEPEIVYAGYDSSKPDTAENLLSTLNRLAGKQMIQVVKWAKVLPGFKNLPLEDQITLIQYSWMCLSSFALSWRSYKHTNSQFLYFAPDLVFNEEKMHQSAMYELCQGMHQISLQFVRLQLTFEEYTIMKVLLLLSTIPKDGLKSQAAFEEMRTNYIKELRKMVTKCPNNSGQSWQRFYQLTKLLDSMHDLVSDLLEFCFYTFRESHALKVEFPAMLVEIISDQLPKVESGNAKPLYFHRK
Procedure, shortened: (§1)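 Human steroid receptor (PR, MR, AR, ERα) binding measured by radioligand displacement, with IC50s determined in duplicate. Values without a range come from a single experiment, and values with a range are geometric means of repeat experiments.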

Glucocorticoid receptor [3] = target: T2, Glucocorticoid receptor; assay: Effect on human Glucocorticoid receptor (GR) in a whole cell assay to measure functional cellular GR-antagonism (GRAF)
Estrogen receptor = target: T4, Estrogen receptor (Homo sapiens, UniProt P03372); assay: Displacement of [3H]estradiol from human estrogen receptor alpha; procedure, shortened: as §1
T4 sequence (P03372 whole entry): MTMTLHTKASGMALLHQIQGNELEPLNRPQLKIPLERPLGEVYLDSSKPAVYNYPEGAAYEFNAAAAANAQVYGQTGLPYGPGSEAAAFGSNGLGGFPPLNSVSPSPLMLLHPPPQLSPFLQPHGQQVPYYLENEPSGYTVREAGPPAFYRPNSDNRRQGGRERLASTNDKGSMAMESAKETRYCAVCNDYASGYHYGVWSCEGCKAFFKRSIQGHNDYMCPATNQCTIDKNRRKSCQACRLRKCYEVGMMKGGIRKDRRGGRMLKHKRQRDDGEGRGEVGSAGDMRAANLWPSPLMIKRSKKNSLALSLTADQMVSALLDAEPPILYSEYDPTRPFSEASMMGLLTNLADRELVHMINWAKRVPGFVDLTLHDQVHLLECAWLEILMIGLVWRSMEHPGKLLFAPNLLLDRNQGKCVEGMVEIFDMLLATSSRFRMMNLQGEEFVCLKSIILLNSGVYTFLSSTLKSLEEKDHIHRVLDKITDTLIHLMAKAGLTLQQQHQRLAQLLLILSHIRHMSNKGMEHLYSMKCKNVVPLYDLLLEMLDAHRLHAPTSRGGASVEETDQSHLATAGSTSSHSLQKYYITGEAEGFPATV

Glucocorticoid receptor [4] = target: T2, Glucocorticoid receptor; assay: Displacement of [3H]dexamethasone from human Glucocorticoid receptor (GR); Value ranges from 1382-1049 nM
Procedure, shortened: (§2)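 Binding to human GR; IC50 reported as the geometric mean of two experiments (three for some values), each run in duplicate, with the range of the experiments given.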

Glucocorticoid receptor [5] = target: T2, Glucocorticoid receptor
Glucocorticoid receptor [6] = target: T2, Glucocorticoid receptor; assay: Displacement of [3H]dexamethasone from human Glucocorticoid receptor (GR); Value ranges from 5-6 nM; procedure, shortened: as §2
Glucocorticoid receptor [7] = target: T2, Glucocorticoid receptor; assay: Displacement of [3H]dexamethasone from human Glucocorticoid receptor (GR); Value ranges from 3-4 nM; procedure, shortened: as §2
Glucocorticoid receptor [8] = target: T2, Glucocorticoid receptor; assay: Displacement of [3H]dexamethasone from human Glucocorticoid receptor (GR); Value ranges from 159-161 nM; procedure, shortened: as §2
Glucocorticoid receptor [9] = target: T2, Glucocorticoid receptor; assay: Displacement of [3H]dexamethasone from human Glucocorticoid receptor (GR)
Glucocorticoid receptor [10] = target: T2, Glucocorticoid receptor; remark: listed apart in the source

COc1cccc2c1-c1ccc(NS(C)(=O)=O)cc1C(c1ccccc1)O2 (stereo not drawn)
IC50 (Androgen receptor): 6530 nM
IC50 (Glucocorticoid receptor [1]): 19 nM
IC50 [2]: 22900 nM
IC50 (Glucocorticoid receptor [3]): 87 nM
IC50 (Estrogen receptor): > 10000 nM

COC(=O)c1cccc2c1-c1ccc(NS(C)(=O)=O)cc1C(c1ccccc1)O2 (stereo not drawn)
IC50 (Glucocorticoid receptor [4]): 1200 nM

CCS(=O)(=O)Nc1ccc2c(c1)C(c1ccccc1)Oc1cccc(OC)c1-2 (stereo not drawn)
IC50 (Glucocorticoid receptor [1]): 62 nM
IC50 (Glucocorticoid receptor [3]): 251 nM

COc1cccc2c1-c1ccc(NS(=O)(=O)c3cccs3)cc1C(c1ccccc1)O2 (stereo not drawn)
IC50 (Glucocorticoid receptor [5]): 18 nM
IC50 (Glucocorticoid receptor [3]): 93 nM

COc1cccc(C2Oc3cccc(OC)c3-c3ccc(NS(C)(=O)=O)cc32)c1 (stereo not drawn)
IC50 (Glucocorticoid receptor [6]): 6 nM
IC50 (Glucocorticoid receptor [3]): 122 nM

COc1cccc2c1-c1ccc(NS(C)(=O)=O)cc1C(c1ccc(Cl)c(Cl)c1)O2 (stereo not drawn)
IC50 (Glucocorticoid receptor [7]): 3 nM
IC50 (Glucocorticoid receptor [3]): 378 nM

CCC(=O)Nc1ccc2c(c1)C(c1ccccc1)Oc1cccc(OC)c1-2 (stereo not drawn)
IC50 (Glucocorticoid receptor [3]): 124 nM
IC50 (Glucocorticoid receptor [8]): 160 nM

COc1cccc2c1-c1ccc(NS(C)(=O)=O)cc1C(c1cc(C)cc(C)c1)O2 (stereo not drawn)
IC50 (Androgen receptor): > 10000 nM
IC50 (Glucocorticoid receptor [9]): 2 nM
IC50 [2]: 1220 nM
IC50 (Glucocorticoid receptor [3]): 78 nM

COc1cccc2c1-c1ccc(NS(C)(=O)=O)cc1C(c1cccnc1)O2 (stereo not drawn)
IC50 (Glucocorticoid receptor [10]): 460 nM

COc1cccc2c1-c1ccccc1C(c1ccccc1)O2 (stereo not drawn)
IC50 (Glucocorticoid receptor [9]): 10000 nM
IC50 (Glucocorticoid receptor [3]): 1910 nM
